Measurements: article PMC7152711 (EBioMedicine, 2020)
Like-named read-outs stand apart in the source and are kept apart here.

Assays:
[1] = test system: E. granulosus ss protoscoleces (PSCs); assay: E. granulosus ss PSC killing assay; type: cell-based, Echinococcus granulosus sensu stricto; settings: Echinococcus granulosus, 24 h, read-out: LC50 (protoscolicidal activity)
In short: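 Protoscoleces were aspirated from cysts in naturally infected sheep livers and cultured by a prior method. Wells held 200 PSCs; test compound from a 10× aqueous stock, final 34–114 μM; medium-only control. Incubation was 24 h at 37 °C, 5% CO2. Viability: 0.1% methylene blue for 5 min, with blue PSCs scored dead under an inverted microscope. Triplicate; LC50 by nonlinear regression.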

[2] = test system: E. granulosus ss cysts; assay: In vivo efficacy, intraperitoneal administration, secondarily infected mice; design: species or system Echinococcus granulosus sensu stricto
In short: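 Female BALB/c mice, 6–8 weeks, were infected intraperitoneally with microcysts and randomised at 3 months. Test compound in saline at 14, 28 or 57 mg/kg (n = 10 each), 1.0 ml i.p. once daily for 3 days; saline controls n = 12. Necropsy 2 weeks post-treatment. Cysts were weighed, and viability was scored by morphology: type 1 alive, types 2–3 dead. Kruskal-Wallis test.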

[3] = test system: E. granulosus ss cysts; assay: In vivo efficacy, oral administration, secondarily infected mice; design: species or system Echinococcus granulosus sensu stricto
In short: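 Microcyst-infected female BALB/c mice (3 months post-infection), 10 per group, were gavaged once daily for 30 days with 0.2 ml. Test compound 57 mg/kg was given in deionised water, albendazole 50 mg/kg in 0.5% carboxymethyl cellulose, and controls received deionised water. Necropsy 2 weeks post-treatment. Cysts were weighed and scored alive or dead by morphological type. One-way ANOVA or Kruskal-Wallis test.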

[4] = test system: E. granulosus ss cysts; assay: Microinjection treatment of cysts; type: in vivo, Echinococcus granulosus sensu stricto
[5] = In vivo pharmacokinetics and tissue distribution; design: species or system mice; settings: for Kp: male, ICR, mouse, intraperitoneal, 57 mg/kg
In short: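 Male ICR mice (20–22 g, 3 per time point) received a single 57 mg/kg i.p. dose. Plasma was precipitated with acetonitrile containing internal standards and centrifuged at 2600 g for 10 min at 4 °C. Liver and lung were homogenised in 4 volumes of 100 mM phosphate buffer, pH 7.4, and processed alike. Samples taken 0.25–48 h were measured by LC-MS/MS and analysed non-compartmentally.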

[6] = biological target: T1, CYP1A2 (Homo sapiens, UniProt P05177); assay: CYP450 inhibition assay, human liver microsomes; type: in vitro ADME
T1 sequence (P05177 1-516): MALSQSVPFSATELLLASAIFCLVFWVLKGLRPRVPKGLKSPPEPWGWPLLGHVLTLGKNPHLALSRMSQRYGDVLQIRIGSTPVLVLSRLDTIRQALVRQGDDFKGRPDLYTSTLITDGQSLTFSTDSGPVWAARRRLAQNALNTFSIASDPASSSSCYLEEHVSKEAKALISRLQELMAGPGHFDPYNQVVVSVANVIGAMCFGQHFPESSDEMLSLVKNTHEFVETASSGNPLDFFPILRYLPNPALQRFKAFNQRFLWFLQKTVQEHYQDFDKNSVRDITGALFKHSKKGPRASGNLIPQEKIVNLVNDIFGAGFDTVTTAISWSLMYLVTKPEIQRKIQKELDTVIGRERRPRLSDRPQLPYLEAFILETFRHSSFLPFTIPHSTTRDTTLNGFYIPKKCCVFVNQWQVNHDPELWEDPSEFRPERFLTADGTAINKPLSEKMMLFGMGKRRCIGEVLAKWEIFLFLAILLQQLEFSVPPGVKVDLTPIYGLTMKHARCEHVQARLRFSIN

[7] = biological target: CYP2C9 (Homo sapiens, UniProt P11712); assay: CYP450 inhibition assay, human liver microsomes; type: in vitro ADME
[8] = biological target: CYP2C19 (Homo sapiens, UniProt P33261); assay: CYP450 inhibition assay, human liver microsomes; type: in vitro ADME
[9] = biological target: CYP3A4 (Homo sapiens, UniProt P08684); assay: CYP450 inhibition assay, human liver microsomes; type: in vitro ADME
[10] = biological target: CYP2D6 (Homo sapiens, UniProt P10635); assay: CYP450 inhibition assay, human liver microsomes; type: in vitro ADME
[11] = biological target: T2, E. granulosus ss topoisomerase I (Egtopo I) (Echinococcus granulosus, UniProt W6UT38); assay: Egtopo I-mediated DNA relaxation assay; type: biochemical, Echinococcus granulosus sensu stricto; settings: read-out: IC50 Egtopo I activity; relaxation of supercoiled pBR322, 30 min 37 °C
T2 sequence (W6UT38 1-621): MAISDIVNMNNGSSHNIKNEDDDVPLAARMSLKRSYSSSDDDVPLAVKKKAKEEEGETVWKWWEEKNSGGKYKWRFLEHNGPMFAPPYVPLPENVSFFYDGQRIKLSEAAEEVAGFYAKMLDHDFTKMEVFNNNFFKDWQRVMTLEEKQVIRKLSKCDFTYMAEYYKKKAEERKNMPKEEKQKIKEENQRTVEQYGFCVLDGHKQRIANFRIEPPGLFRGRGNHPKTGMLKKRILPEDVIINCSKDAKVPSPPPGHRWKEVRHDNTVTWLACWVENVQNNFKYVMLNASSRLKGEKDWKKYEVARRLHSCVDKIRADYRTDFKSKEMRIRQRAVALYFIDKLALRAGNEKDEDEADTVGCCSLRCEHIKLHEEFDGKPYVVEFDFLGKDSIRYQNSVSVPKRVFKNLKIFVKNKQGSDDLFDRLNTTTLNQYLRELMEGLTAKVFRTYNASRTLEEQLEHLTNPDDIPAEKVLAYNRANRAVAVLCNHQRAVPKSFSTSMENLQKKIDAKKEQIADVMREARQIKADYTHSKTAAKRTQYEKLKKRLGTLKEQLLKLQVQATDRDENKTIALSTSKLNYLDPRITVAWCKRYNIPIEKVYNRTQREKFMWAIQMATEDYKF
In short: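 Kit-based relaxation assay with pBR322 (200 ng), Egtopo I (300 ng) and 0.1% BSA. Test compound at final 50, 100, 150, 200, 300, 400, 500 and 600 μM in assay buffer, 30 min at 37 °C. Stopped with 10% SDS plus loading buffer, run on 1% agarose and stained with ethidium bromide (5 μg/ml). IC50 from a nonlinear regression fit, n = 3.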

[12] = test system: caspase-3; assay: Caspase-3 activity assay in PSCs; type: cell-based, E. granulosus; settings: 100 µM 24 h, vs vehicle controls
[13] = test system: E. granulosus ss PSCs; assay: TUNEL assay in PSCs; type: cell-based; settings: 100 µM, 24 h
[14] = test system: E. granulosus ss PSCs; assay: DNA fragmentation assay in PSCs; type: cell-based; settings: 50 μM, 24 h
[15] = Tolerability, organ weights and blood parameters, intraperitoneal study; type: in vivo, mice
In short: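 Microcyst-infected female BALB/c mice were dosed i.p. once daily for 3 days with test compound in saline (14, 28, 57 mg/kg; n = 10) or saline (n = 12). During treatment they were watched for emaciation, hunched back, ruffled coat, appetite and behaviour changes. Two weeks post-treatment, plasma was taken for haematology and biochemistry, and liver, kidneys, thymus and body were weighed.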

[16] = Tolerability, body weight and blood parameters, oral study; type: in vivo, mice
In short: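 In the oral study, infected BALB/c mice (n = 10 per group) were gavaged daily for 30 days with test compound in water, albendazole in 0.5% carboxymethyl cellulose, or water alone. Mice were monitored for morbidity signs and behaviour. Two weeks after treatment, plasma was collected, and body, liver, kidney and thymus weights were recorded.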

[17] = test system: E. granulosus ss cysts; assay: Transmission electron microscopy of cysts from treated mice; type: in vivo, Echinococcus granulosus sensu stricto
In short: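 Cysts came from infected BALB/c mice given test compound at 57 mg/kg, either i.p. once daily for 3 days or by gavage daily for 30 days, and from albendazole-treated (50 mg/kg p.o.) and untreated mice. Cyst ultrastructure was examined by transmission electron microscopy, covering the laminated layer, tegument, germinal layer and microtriches.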

[18] = 28 days oral treatment NOAEL in the rat; settings: in vivo, 23 mg/kg/day
[19] = 28 days oral treatment NOAEL in the dog; settings: in vivo, 5 mg/kg/day
[20] = dogs, oral 24 mg/kg/day for 30 days ref 20; cited from earlier work
[21] = rat, 28 days oral treatment ref 16; cited from earlier work
[22] = dog, 28 days oral treatment ref 16; cited from earlier work
[23] = test system: bone marrow; settings: mice, bone marrow ref 38, 39; cited from earlier work
[24] = test system: Salmonella typhimurium strains; settings: cited from earlier work
[25] = test system: cystic echinococcosis; settings: clinical study ref 5; cited from earlier work
[26] = 0 to 48 h, single 57 mg/kg i.p.

Chain of CYP2C19 (P33261 whole entry): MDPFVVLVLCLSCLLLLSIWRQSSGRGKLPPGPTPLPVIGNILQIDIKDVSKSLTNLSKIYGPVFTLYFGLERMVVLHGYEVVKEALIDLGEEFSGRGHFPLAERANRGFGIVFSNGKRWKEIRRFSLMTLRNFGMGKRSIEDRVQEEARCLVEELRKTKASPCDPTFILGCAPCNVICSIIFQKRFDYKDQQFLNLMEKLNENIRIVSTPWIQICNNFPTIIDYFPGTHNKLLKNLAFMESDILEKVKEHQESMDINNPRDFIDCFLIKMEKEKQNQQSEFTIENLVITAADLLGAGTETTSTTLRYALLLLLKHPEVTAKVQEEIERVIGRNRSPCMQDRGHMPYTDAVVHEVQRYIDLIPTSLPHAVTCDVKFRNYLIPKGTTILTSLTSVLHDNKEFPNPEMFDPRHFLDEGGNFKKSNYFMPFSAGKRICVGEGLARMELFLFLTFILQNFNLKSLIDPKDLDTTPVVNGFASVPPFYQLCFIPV
Chain of CYP3A4 (P08684 whole entry): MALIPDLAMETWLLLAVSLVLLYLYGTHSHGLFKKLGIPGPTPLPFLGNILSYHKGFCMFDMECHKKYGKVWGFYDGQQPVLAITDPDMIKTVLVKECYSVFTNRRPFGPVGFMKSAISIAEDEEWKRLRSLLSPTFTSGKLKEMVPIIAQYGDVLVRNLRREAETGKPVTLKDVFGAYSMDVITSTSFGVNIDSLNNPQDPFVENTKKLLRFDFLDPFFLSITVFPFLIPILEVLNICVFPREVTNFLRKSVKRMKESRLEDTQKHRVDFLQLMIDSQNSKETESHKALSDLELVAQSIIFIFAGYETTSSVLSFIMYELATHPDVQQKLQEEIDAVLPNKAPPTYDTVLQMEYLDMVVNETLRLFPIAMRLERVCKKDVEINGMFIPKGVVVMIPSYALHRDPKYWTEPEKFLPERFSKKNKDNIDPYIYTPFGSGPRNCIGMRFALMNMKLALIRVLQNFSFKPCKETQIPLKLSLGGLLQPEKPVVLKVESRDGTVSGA
Chain of CYP2C9 (P11712 whole entry): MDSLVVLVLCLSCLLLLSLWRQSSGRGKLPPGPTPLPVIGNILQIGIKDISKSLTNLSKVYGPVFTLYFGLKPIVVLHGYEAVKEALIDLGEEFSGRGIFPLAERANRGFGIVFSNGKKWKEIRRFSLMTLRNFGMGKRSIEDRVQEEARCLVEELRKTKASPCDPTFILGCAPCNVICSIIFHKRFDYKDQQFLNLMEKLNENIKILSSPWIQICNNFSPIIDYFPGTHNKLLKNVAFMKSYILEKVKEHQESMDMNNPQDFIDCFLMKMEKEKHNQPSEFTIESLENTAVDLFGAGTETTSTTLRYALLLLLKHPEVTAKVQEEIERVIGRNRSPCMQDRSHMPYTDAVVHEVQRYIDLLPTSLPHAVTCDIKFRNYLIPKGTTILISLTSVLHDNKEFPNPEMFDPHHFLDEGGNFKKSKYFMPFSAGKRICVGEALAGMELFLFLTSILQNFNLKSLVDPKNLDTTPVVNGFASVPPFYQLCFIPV
Chain of CYP2D6 (P10635 whole entry): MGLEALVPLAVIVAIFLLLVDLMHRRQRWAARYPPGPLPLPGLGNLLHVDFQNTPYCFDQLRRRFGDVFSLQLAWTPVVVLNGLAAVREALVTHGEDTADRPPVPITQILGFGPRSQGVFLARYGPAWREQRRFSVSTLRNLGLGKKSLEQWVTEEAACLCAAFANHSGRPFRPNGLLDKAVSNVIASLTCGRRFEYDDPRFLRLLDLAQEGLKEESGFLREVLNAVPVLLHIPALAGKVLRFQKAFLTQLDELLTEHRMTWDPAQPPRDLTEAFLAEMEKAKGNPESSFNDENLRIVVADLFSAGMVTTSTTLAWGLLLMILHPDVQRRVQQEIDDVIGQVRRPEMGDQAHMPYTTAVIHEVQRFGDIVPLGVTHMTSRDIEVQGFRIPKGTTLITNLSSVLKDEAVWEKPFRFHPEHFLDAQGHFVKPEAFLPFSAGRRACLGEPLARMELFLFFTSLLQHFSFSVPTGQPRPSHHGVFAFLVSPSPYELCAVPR

COc1ccc2nc3cc(Cl)ccc3c(Nc3cc(CN4CCCC4)c(O)c(CN4CCCC4)c3)c2n1 [PND, pyronaridine]
LC50 [1]: 49 ± 0.2 µM | cyst mortality ([2]; 57 mg/kg i.p. q.d. 3 days): 100% | wet cyst weight reduction ([2]; 57 mg/kg i.p. q.d. 3 days, vs unmedicated mice): 38.7% | growth of cysts ([2]; 14, 28 and 57 mg/kg i.p. q.d. 3 days): successfully suppressed the growth of cysts | cysts killed (mortality rate) ([3]; PND 57 mg/kg p.o. q.d. 30 days): 90.7% | parasite wet weight reduction ([3]; PND 57 mg/kg p.o. q.d. 30 days, vs vehicle control): 42.4% | cyst counts ([4]; 200 μM microinjected, 35 cysts/mouse transferred, 30 days): 6.4 ± 1.2 | parasite wet weight reduction ([4]; 200 μM microinjected, 30 days post-treatment, vs saline group): 52.3% | cysts killed after microinjection ([4]; microinjection with PND): more than 90% | average concentration in the liver [5, 26]: 435.7 µmol/kg | average concentration in the lungs [5, 26]: 122.5 µmol/kg | average plasma concentration [5, 26]: 1.5 µM | Kp ([5]; liver/plasma): 290 | Kp ([5]; lungs/plasma): 81.7 | IC50 [6]: > 10 µM | IC50 [7]: > 10 µM | IC50 [8]: > 10 µM | IC50 [9]: > 10 µM | IC50 [10]: 1.53 µM | IC50 [11]: 209.7 ± 1.1 µM | increase in caspase-3 activity [12]: 20 fold | TUNEL staining (DNA fragmentation) [13]: abundant TdT dUTP nick-end labeling (TUNEL)-positive cells were observed | DNA ladder on agarose gel [14]: a clear pattern of DNA fragmentation (DNA ladder) was observed | behaviour and adverse effects ([15]; 14, 28, 57 mg/kg i.p. q.d. 3 days): without obvious adverse effects | liver weight ([15]; high-dosage group (57 mg/kg i.p.), vs control): a minor increase in liver weight | body weight ([16]; PND 57 mg/kg p.o. 30 days): minor loss of body weight | cyst ultrastructure (TEM) ([17]; PND 57 mg/kg, both i.p. and p.o.): devastating damage of the cyst tissues | NOAEL at 28 days [18]: 3.7 mg/kg/day | NOAEL at 28 days [19]: 2.7 mg/kg/day | tolerability [20]: well tolerated | no observed adverse effect level (NOAEL) [21]: 23 mg/kg/day | no observed adverse effect level (NOAEL) [22]: 5 mg/kg/day | micronucleus frequency [23]: no increase in micronucleus frequency in the bone marrow | Ames mutagenicity ([24]; strain TA1537 ref 40): evidence of bacterial mutagenicity | Ames mutagenicity ([24]; strains TA100, TA98, TA1535 and TA1538 ref 40): did not induce mutations

CCCSc1ccc2nc(NC(=O)OC)[nH]c2c1 [ABZ, albendazole]
LC50 [1]: 79.2 ± 3.9 µM | cyst mortality rate ([3]; ABZ 50 mg/kg p.o. q.d. 30 days): 22.2% | cyst weight reduction ([3]; ABZ 50 mg/kg p.o. q.d. 30 days): 48.1% | body weight ([16]; ABZ 50 mg/kg p.o. 30 days): minor loss of body weight | cyst ultrastructure (TEM) ([17]; ABZ 50 mg/kg, p.o.): did not exhibit obvious ultrastructural changes | CE cases that did not respond favorably to treatment [25]: approximately 40%
